Laboratory results as given in ChEMBL document CHEMBL1134108, “Expedited discovery of second generation NK-1 antagonists: identification of a nonbasic aryloxy substituent” (Bioorg Med Chem Lett, 2001).

Key:
[1] = Bioavailability in dog; assay type: ADME, organism-based, Canis lupus familiaris; conditions: in vivo
[2] = target: T1, Substance-P receptor (Homo sapiens, UniProt P25103); assay: In vitro inhibition of binding of [125I]Bolton-Hunter SP to Tachykinin receptor 1 in human IM-9 cell line at a concentration of 10 nM; assay type: cell-based
Procedure, shortened: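 Single-point screen at 10 nM test compound, run in triplicate, measuring displacement of [125I]Bolton-Hunter SP binding on human IM-9 cells expressing NK-1 receptors.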

[3] = target: T1, Substance-P receptor; assay: In vitro inhibition of binding of [125I]Bolton-Hunter SP to Tachykinin receptor 1 in human IM-9 cell line; assay type: cell-based
[4] = organism: Canis familiaris; assay: In vitro microsome stability tested in dog liver expressed as percent remaining […]; assay type: functional; conditions: Canis lupus familiaris

T1 sequence (P25103 whole entry): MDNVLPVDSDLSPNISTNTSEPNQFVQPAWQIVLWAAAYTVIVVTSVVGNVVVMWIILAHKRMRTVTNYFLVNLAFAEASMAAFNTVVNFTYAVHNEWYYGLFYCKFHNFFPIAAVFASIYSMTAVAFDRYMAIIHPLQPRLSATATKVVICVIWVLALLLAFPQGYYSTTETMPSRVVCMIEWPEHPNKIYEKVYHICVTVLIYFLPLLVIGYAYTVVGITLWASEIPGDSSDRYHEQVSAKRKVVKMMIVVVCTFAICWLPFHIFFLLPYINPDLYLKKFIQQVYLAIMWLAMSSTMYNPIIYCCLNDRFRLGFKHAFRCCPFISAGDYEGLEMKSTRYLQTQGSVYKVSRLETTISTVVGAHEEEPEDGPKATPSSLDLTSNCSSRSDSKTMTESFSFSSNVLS

SMILES | bioavailability [1] [%] | inhibition [2] [%] | IC50 [3] [nM] | Remaining [4] [%]
COc1ccccc1CN(C[C@@H](Cc1c[nH]c2ccccc12)NC(=O)CN1CCC(N2CCCCC2)CC1)C(C)=O [LANEPITANT] | 9 |  |  | 
CC(=O)N(Cc1ccccc1Cl)C[C@@H](Cc1c[nH]c2ccccc12)NC(=O)COc1ccc(-n2ccnc2)cc1 | 36 |  |  | 96
COc1ccccc1CN(C[C@@H](Cc1c[nH]c2ccccc12)NC(=O)CCC(=O)c1ccccc1)C(C)=O |  | 20 | 34 | 
COc1ccccc1CN(CC(Cc1c[nH]c2ccccc12)NC(=O)CSc1ccccn1)C(C)=O (configuration not stated) |  | 41 | 10.8 | 
COc1ccccc1CN(CC(Cc1c[nH]c2ccccc12)NC(=O)Cc1ccc2c(c1)OCCO2)C(C)=O (configuration not stated) |  | 46 | 8.3 | 
COc1ccccc1CN(CC(Cc1c[nH]c2ccccc12)NC(=O)c1ccccc1Cl)C(C)=O (configuration not stated) |  | 0 |  | 
COc1ccccc1CN(CC(Cc1c[nH]c2ccccc12)NC(=O)CCC(=O)c1ccc(Cl)cc1)C(C)=O (configuration not stated) |  | 49 |  | 
COc1ccccc1CN(CC(Cc1c[nH]c2ccccc12)NC(=O)CCC(=O)c1ccc(F)cc1)C(C)=O (configuration not stated) |  | 66 | 6 | 
CCOCC(=O)NC(Cc1c[nH]c2ccccc12)CN(Cc1ccccc1OC)C(C)=O (configuration not stated) |  | 4 |  | 
COc1ccccc1CN(CC(Cc1c[nH]c2ccccc12)NC(=O)c1ccccc1)C(C)=O (configuration not stated) |  | 0 |  | 
COc1ccccc1CN(CC(Cc1c[nH]c2ccccc12)NC(=O)CCc1ccccc1)C(C)=O (configuration not stated) |  | 20 |  | 
COc1ccccc1CC(=O)NC(Cc1c[nH]c2ccccc12)CN(Cc1ccccc1OC)C(C)=O (configuration not stated) |  | 23 |  | 

Continued, in another order:

bioavailability [1] [%] | inhibition [2] [%] | IC50 [3] [nM] | SMILES | Remaining [4] [%]
 | 81 | 9.7 | COc1ccc(CC(=O)NC(Cc2c[nH]c3ccccc23)CN(Cc2ccccc2OC)C(C)=O)cc1 (configuration not stated) | 
 | 3 |  | COc1cccc(OCC(=O)NC(Cc2c[nH]c3ccccc23)CN(Cc2ccccc2OC)C(C)=O)c1 (configuration not stated) | 
 | 87 | 0.82 | COc1ccccc1CN(CC(Cc1c[nH]c2ccccc12)NC(=O)COc1ccc(CO)cc1)C(C)=O (configuration not stated) | 
 | 18 |  | COc1ccccc1CN(CC(Cc1c[nH]c2ccccc12)NC(=O)Cc1ccccc1)C(C)=O (configuration not stated) | 
47 |  | 0.98 | COc1ccccc1CN(C[C@@H](Cc1c[nH]c2ccccc12)NC(=O)COc1ccc(-c2csnn2)cc1)C(C)=O | 67
 | 52 | 10.2 | COc1ccc(OCC(=O)NC(Cc2c[nH]c3ccccc23)CN(Cc2ccccc2OC)C(C)=O)cc1 (configuration not stated) | 
 | 19 |  | COc1ccccc1CN(CC(Cc1c[nH]c2ccccc12)NC(=O)COc1ccc(Cl)cc1)C(C)=O (configuration not stated) | 
 | 68 | 3.5 | COc1ccccc1CN(CC(Cc1c[nH]c2ccccc12)NC(=O)COc1ccc(C(C)=O)cc1)C(C)=O (configuration not stated) | 
 | 59 | 3.2 | COc1ccccc1CN(CC(Cc1c[nH]c2ccccc12)NC(=O)COc1ccc(O)cc1)C(C)=O (configuration not stated) | 
17 |  | 0.43 | COc1ccccc1CN(C[C@@H](Cc1c[nH]c2ccccc12)NC(=O)COc1ccc(CO)cc1)C(C)=O | 28
 | 25 |  | COc1ccccc1CN(CC(Cc1c[nH]c2ccccc12)NC(=O)Cc1ccc(O)cc1)C(C)=O (configuration not stated) | 
 | 30 |  | COc1ccccc1CN(CC(Cc1c[nH]c2ccccc12)NC(=O)Cc1ccccc1Cl)C(C)=O (configuration not stated) | 
 | 42 | 24 | COc1ccccc1CN(CC(Cc1c[nH]c2ccccc12)NC(=O)COc1ccccc1OC)C(C)=O (configuration not stated) | 
14 |  | 0.48 | COc1ccccc1CN(C[C@@H](Cc1c[nH]c2ccccc12)NC(=O)COc1ccc(-n2ccnc2)cc1)C(C)=O | 87
 | 22 |  | COc1cccc(CC(=O)NC(Cc2c[nH]c3ccccc23)CN(Cc2ccccc2OC)C(C)=O)c1 (configuration not stated) | 
 | 13 |  | COc1ccc(C(=O)NC(Cc2c[nH]c3ccccc23)CN(Cc2ccccc2OC)C(C)=O)cc1 (configuration not stated) | 
 | 63 | 3.3 | COc1ccc(C(=O)CCC(=O)NC(Cc2c[nH]c3ccccc23)CN(Cc2ccccc2OC)C(C)=O)cc1 (configuration not stated) | 
